Experimental data published in PubChem BioAssay AID492951 (Molecular Libraries Program, Specialized Chemistry Center, …, 2010).
Values without a mark were called inactive. Calls of active or inactive are those of the source.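 Rule for the calls: active = inhibition above 10%; inactive = the rest.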

biological target: Hexokinase-4 (Homo sapiens) (UniProt P35557); experiment: hGlck enzyme activity off-target inhibitors – biochemical, recombinant hGlck, counter-screen for TbHK1 inhibitor project (AID 492951); settings: G6PDH-coupled NADH absorbance 340 nm, at 10 µM; active compounds read high
Outline: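 Test system: recombinant human glucokinase, G6PDH-coupled; Medium: pH 7.9 TEA buffer, MgCl2, NAD+; Also added: 20 mM glucose as reaction starter, plus 1 mM ATP; Compound dosing: single final test compound dose of 10 µM; Schedule: 10 min preincubation at room temperature; Measured by: NADH formation by absorbance at 340 nm; Repeats: triplicate.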

Hexokinase-4 (Homo sapiens), sequence (P35557 whole entry, looked up): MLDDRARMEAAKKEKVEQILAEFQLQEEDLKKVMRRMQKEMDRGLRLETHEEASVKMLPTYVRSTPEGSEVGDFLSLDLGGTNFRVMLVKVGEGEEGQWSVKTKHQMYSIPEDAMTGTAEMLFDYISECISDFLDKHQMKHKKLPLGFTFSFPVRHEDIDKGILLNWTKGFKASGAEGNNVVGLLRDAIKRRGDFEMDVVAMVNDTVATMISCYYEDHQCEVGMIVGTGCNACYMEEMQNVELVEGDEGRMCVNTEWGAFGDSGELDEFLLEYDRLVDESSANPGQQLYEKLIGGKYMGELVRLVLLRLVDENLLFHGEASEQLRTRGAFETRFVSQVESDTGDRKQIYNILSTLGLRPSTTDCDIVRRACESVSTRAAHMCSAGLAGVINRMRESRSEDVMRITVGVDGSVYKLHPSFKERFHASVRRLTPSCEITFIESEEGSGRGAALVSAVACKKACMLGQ

Row | Compound | outcome | inhibition
1 | O=C(Nc1cc(Cl)ccc1C(=O)O)c1ccsc1 | inactive | –
2 | COc1ccc(C(=O)Nc2cc(Cl)ccc2S(N)(=O)=O)cc1 | – | 11.1% (active)
3 | O=c1c2ccc(F)cc2sn1-c1ccccc1 | – | 37.8% (active)
4 | N#Cc1ccc2sn(-c3ccccc3)c(=O)c2c1 | – | 4.3%
5 | COc1ccc(NC(=O)c2ccccc2C(=O)O)cc1 | – | 0.9%
6 | O=c1c(O)c(-c2ccc(O)c(O)c2)oc2cc(O)cc(O)c12 | – | 68.9% (active)
7 | O=C(Nc1cc(Cl)ccc1C(=O)O)c1ccc(C(F)(F)F)cc1 | inactive | –
8 | O=C(Nc1cc(Cl)ccc1C(=O)O)c1ccncc1 | inactive | –
9 | O=C(Nc1cc(Cl)ccc1C(=O)O)c1ccc2c(c1)OCO2 | inactive | –
10 | O=C(Cn1sc2ccccc2c1=O)Nc1ccccc1F | inactive | –
11 | O=c1c2cc(F)ccc2sn1-c1ccccc1Cl | – | 14.4% (active)
12 | Cc1ccc(C(=O)Nc2cc(Cl)ccc2C(=O)O)c(C)c1 | – | 12.5% (active)
13 | O=C(Cn1sc2ccccc2c1=O)N1CCCCC1 | inactive | –
14 | COc1ccc(C(=O)NC(CC(=O)O)c2cccc(Cl)c2)cc1 (stereo not drawn) | inactive | –
15 | CC(=O)Nc1cc(Cl)ccc1C(=O)O | inactive | –
16 | CCCCCCCC(=O)Nc1cc(Cl)ccc1C(=O)O | inactive | –
17 | CC(C)(C)c1ccc(C(=O)Nc2cc(Cl)ccc2C(=O)O)cc1 | inactive | –
18 | COc1ccc(C(=O)Nc2cc(C)ccc2C(=O)O)cc1 | inactive | –
19 | COc1ccc(NC(=O)c2ccc(Cl)cc2C(=O)O)cc1 | inactive | –

Row | Compound | outcome | inhibition
20 | COc1ccc(-n2sc3ccccc3c2=O)cc1 | inactive | –
21 | O=C(Cn1sc2ccccc2c1=O)NCc1ccccc1 | inactive | –
22 | COc1ccc(-c2cc3ccccc3[nH]2)cc1 | – | 30.3% (active)
23 | COc1ccc(Nc2cc(Cl)ccc2C(=O)O)cc1 | inactive | –
24 | CN(C)c1ccc(NC(=O)Cn2sc3ccccc3c2=O)cc1 | – | 14.1% (active)
25 | O=C(Nc1ccccc1)n1sc2ccccc2c1=O | – | 32.9% (active)
26 | O=C(Nc1cc(Cl)ccc1C(=O)O)c1ccoc1 | inactive | –
27 | COc1ccc(C(=O)Nc2cc(OC)ccc2C(=O)O)cc1 | – | 6.9%
28 | CC(C)Cc1ccc(C(=O)Nc2cc(Cl)ccc2C(=O)O)cc1 | – | 19.5% (active)
29 | CC(C)c1cccc(C(=O)Nc2cc(Cl)ccc2C(=O)O)c1 | inactive | –
30 | O=c1c2cc(N3CCOCC3)ccc2sn1-c1ccccc1 | inactive | –
31 | COc1ccc(C(=O)Nc2ccccc2-c2nn[nH]n2)cc1 | inactive | –
32 | COc1ccc(NC(=O)c2ccccc2SCc2ccccc2)cc1 | – | 41.2% (active)
33 | O=C(Cn1sc2ccccc2c1=O)Nc1cccc(Br)c1 | – | 22.2% (active)
34 | N#Cc1ccc2c(=O)n(-c3ccccc3)sc2c1 | – | 54% (active)
35 | C=C(C)c1ccc(C(=O)Nc2cc(Cl)ccc2C(=O)O)cc1 | – | 25.9% (active)
36 | Cc1ccc(C(=O)Nc2cc(Cl)ccc2C(=O)O)cc1 | inactive | –
37 | COc1ccc(C(=O)Nc2cc(Cl)ccc2C(=O)O)cn1 | inactive | –
38 | O=C(Cn1sc2ccccc2c1=O)NC1CCCCC1 | – | 8.01%
